HIV Env fusion – inhibitors of HIV-1 Env-driven cell-cell fusion, primary screen, HeLa-JRFL effector, CEM21 target cells, luciferase; inhibition, % at 12.3 µM; hit rate 1.1% among 360,000; AID 651610, 2012;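 active = mean replicate inhibition score of at least 50 and every replicate individually at or above 50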
GSIS activator – GLuc luminescence reporter in INS-1E cells, primary screen for activators of glucose-dependent secretion of insulin; INS-1E GLuc reporter insulin secretion, 2-3 h; activation, % at 16.6 µM; AID 743287, 2014; hit rate 0.61% among 370,000;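 active = lowest replicate activation of at least 40%, so every replicate reaches that level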
ERp5 block – inhibitors of ERp5-driven insulin aggregation, primary screen, biochemical, turbidity, absorbance 650 nm, single point | 90 min | inhibition, % at 9.99 µM | hit rate 0.05% among 350,000 | AID 651711, 2012;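 active = mean replicate inhibition above about 25%, with every replicate also reaching it, limit read from the data, passing the limit was not always enough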
Target sequence (Q15084 whole entry, looked up): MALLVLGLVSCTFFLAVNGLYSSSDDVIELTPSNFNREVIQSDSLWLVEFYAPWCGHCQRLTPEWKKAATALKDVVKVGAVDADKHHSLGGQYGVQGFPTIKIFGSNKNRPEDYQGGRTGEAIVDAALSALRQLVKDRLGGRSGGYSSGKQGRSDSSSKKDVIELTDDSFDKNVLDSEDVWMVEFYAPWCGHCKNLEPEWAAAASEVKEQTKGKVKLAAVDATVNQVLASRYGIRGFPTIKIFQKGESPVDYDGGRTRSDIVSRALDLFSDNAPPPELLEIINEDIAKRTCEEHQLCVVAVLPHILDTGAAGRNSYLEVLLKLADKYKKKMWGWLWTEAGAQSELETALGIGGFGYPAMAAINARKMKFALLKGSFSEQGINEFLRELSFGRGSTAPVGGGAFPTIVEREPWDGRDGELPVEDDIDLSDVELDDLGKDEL
PDI turbidity – inhibitors of human PDI, primary screen, biochemical, turbidity, single point, plate reader; Protein disulfide-isomerase (Homo sapiens), P07237; PDI insulin aggregation turbidity, A650, 90 min; inhibition, % at 10 µM; hit rate 0.052% among 350,000; AID 588391, 2011;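 active = mean inhibition across replicates of 30% or more, whatever share of single replicates reach that level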
FN deposit inh – inhibitors of fibronectin matrix deposition, primary screen, AH1F cells, Alexa488-fibronectin fluorescence, plate reader; AH1F fibroblasts, overnight; inhibition, % at 12.6 µM; hit rate 0.086% among 350,000; AID 743247, 2014;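 active = mean inhibition across replicates of 30% or more, regardless of how many single replicates reach that level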
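Material: AH1F fibroblast monolayer depositing Alexa488-labelled fibronectin into matrix / Amount: 10000 AH1F cells per well / Signal: fluorescence 485/525 nm / Medium: DMEM, 2% serum / Compound: single dose, pinned / Incubation: 1 h cell adhesion before compound, then overnight fibronectin incubation / Reagent: Alexa488-FN, 24 nM final / Read-out: inhibition of fibronectin deposition signal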
Of the large screens only hits and unclear results are named; the others gave an inactive call; ! = a repeat was not active. An excerpt weighted towards active compounds, which were near 1.4% of everything screened.

Cc1cccc2nc(-c3ccccc3)c(-c3ccc(CN4CCC(n5c(=O)[nH]c6cc(Cl)ccc65)CC4)cc3)nc12	GSIS activator 42 (no result: PDI turbidity)
S=C(NCCc1ccccc1)N1Cc2cc(Br)ccc2-n2nncc2C1	HIV Env fusion 57 (no result: PDI turbidity, FN deposit inh)
O=C(NN=Cc1ccc(N(CCCl)CCCl)cc1Cl)c1cccnc1	HIV Env fusion 56
Cc1cc(N(CCCl)CCCl)ccc1C=NNC(=O)c1cccnc1	none (no result: GSIS activator)
CCC(=NCCc1c[nH]c2ccccc12)c1c(O)n(-c2ccc(C)cc2)c(=O)[nH]c1=O	none (no result: GSIS activator)
CCC(=NCCN1CCCCC1)c1c(O)n(C)c(=O)n(C)c1=O	none (no result: HIV Env fusion, GSIS activator, ERp5 block, FN deposit inh)
COC(=O)[C@@H]1[C@@H](CO)[C@@H]2Cn3c(ccc(-c4ccccc4F)c3=O)[C@H]1N2C(=O)C1CC1	none (no result: HIV Env fusion, PDI turbidity, FN deposit inh)
C[C@H]1CN([C@@H](C)CO)C(=O)CCCn2nncc2CO[C@@H]1CN(C)C(=O)Oc1ccc2ccccc2c1	none (no result: PDI turbidity)
CCC(C)C1NC(=O)C(NC(=O)C(CC(C)C)N(C)C(=O)C2CCCN2C(=O)C(C)O)C(C)OC(=O)C(Cc2ccc(OC)cc2)N(C)C(=O)C2CCCN2C(=O)C(CC(C)C)NC(=O)[C@H](C)C(=O)[C@H](C(C)C)OC(=O)CC1O (stereo partly specified)	HIV Env fusion 83
CCC1(OC(=O)CN)C(=O)OCc2c1cc1n(c2=O)Cc2cc3ccccc3nc2-1 (stereo unspecified)	none (no result: HIV Env fusion, FN deposit inh)
C[C@@H]1O[C@@H](O[C@@H]2C=C3CCC4C(CC[C@]5(C)[C@@H](c6ccc(=O)oc6)CC[C@]45O)[C@@]3(C)CC2)[C@H](O)[C@H](O)[C@H]1O (stereo partly specified)	HIV Env fusion 65
CC1CN(c2cc([N+](=O)[O-])ccc2Cl)CC(C)N1 (stereo unspecified)	GSIS activator 41
CCC(=NCCc1c[nH]c2ccccc12)c1c(O)n(C)c(=O)n(C)c1=O	HIV Env fusion 81 (no result: ERp5 block)
Cc1[nH]c2ccc(OC(F)(F)F)cc2c1CCNCc1ccc(Cl)cc1	HIV Env fusion 93, GSIS activator 214
O=C(O)[C@H]1[C@H](CO)[C@H]2Cn3c(ccc(-c4cncnc4)c3=O)[C@@H]1N2C(=O)NC1CCCC1	none (no result: HIV Env fusion, PDI turbidity, FN deposit inh)
Fc1ccccc1CNCCc1c[nH]c2ccccc12	none
C#CCCC[C@@H]1OC(=O)CNC(=O)C([C@@H](C)CC)NC(=O)[C@@H]2CCCN2C(=O)C([C@@H](C)CC)OC(=O)[C@H](Cc2ccccc2)N(C)C(=O)[C@H](C(C)C)NC(=O)C1(C)C (stereo partly specified)	none (no result: PDI turbidity)
FC(F)(F)CN1C[C@@H]2N[C@H](C1)C2c1ccc(Br)cc1 (stereo partly specified)	none (no result: HIV Env fusion, ERp5 block, PDI turbidity)
C[C@H]1CCC/C=C/[C@@H]2C[C@H](O)C[C@H]2[C@H](O)/C=C/C(=O)O1	HIV Env fusion 94! (no result: GSIS activator)
CCC(c1nnnn1Cc1ccccc1)N1CCC(n2c(=O)[nH]c3ccccc32)CC1 (stereo unspecified)	HIV Env fusion 55 (no result: PDI turbidity)
O=C(Cc1cccnc1)N1CCCCN2[C@@H](CO)[C@H](c3ccc(C#CC4CC4)cc3)[C@@H]2C1	none (no result: HIV Env fusion, GSIS activator, PDI turbidity, FN deposit inh)
Clc1ccc(C[n+]2c(-c3ccccc3)cc(-c3ccccc3)cc2-c2ccccc2)cc1	HIV Env fusion 107
CCCCn1c(O)c(/C=C2/C=CC=N2)c(=O)[nH]c1=O	GSIS activator 56
CCC(=NCc1ccc2c(c1)OCO2)c1c(O)n(C)c(=O)n(C)c1=O	HIV Env fusion 77 (no result: GSIS activator, ERp5 block)
S=C(NCCc1ccccc1)N1Cc2ccc(Br)cc2-n2nncc2C1	none (no result: PDI turbidity)
CC[C@@]1(O)C(=O)OCc2c1cc1n(c2=O)Cc2cc3c(NC(=O)CN)cccc3nc2-1	HIV Env fusion 69
O=C(O)[C@@H]1[C@@H](CO)[C@@H]2Cn3c(ccc(-c4ccncc4)c3=O)[C@H]1N2C(=O)C1CCCC1	none (no result: HIV Env fusion, PDI turbidity, FN deposit inh)
O=C(c1cccc2ccccc12)C1CCCN(Cc2ccon2)C1 (stereo unspecified)	GSIS activator 40
CC(=O)OC1C(O)C(C)OC(OC2C(OC(=O)C3CCC4C(C3)OC3(CC(OC(=O)/C=C/c5ccccc5)C(C)CO3)C43CO3)OC(C)C(O)C2OC(C)=O)C1O (stereo unspecified)	HIV Env fusion 72
CC1=CC2OC3CC4OC(=O)C=CC=CC(=O)OCCC(C)C(O)C(=O)OCC2(CC1O)C4(C)C31CO1 (stereo unspecified)	none (no result: HIV Env fusion, GSIS activator, ERp5 block, FN deposit inh)
COC1=C(C)C(=O)C2=C(C1=O)C(CO)N1C(C#N)C3CC4C(C1C2N1CCOC41)N3C (stereo unspecified)	HIV Env fusion 67
COC(=O)C12OCC34C(CC5C(C)=C(O)C(=O)CC5(C)C3C(O)C1O)OC(=O)C(OC(=O)/C=C(\C)C(C)C)C24 (stereo unspecified)	HIV Env fusion 84
CC(=NCc1ccc2c(c1)OCO2)c1c(O)n(C)c(=O)n(C)c1=O	none (no result: GSIS activator, ERp5 block)
O=C(Cc1cccnc1)N1CCCCN2[C@@H](CO)[C@@H](c3ccc(C#CC4CCCC4)cc3)[C@@H]2C1	none (no result: HIV Env fusion, PDI turbidity, FN deposit inh)
O=C(Cc1ccccc1)N1CC2(C1)[C@H](c1ccccc1)[C@H](CO)N2Cc1cccc(Cl)c1	none (no result: HIV Env fusion, PDI turbidity)
C[C@@H]1O[C@@H](O[C@H]2C[C@@H](O)[C@]3(CO)[C@H]4[C@H](O)C[C@]5(C)[C@@H](C6COC(=O)C6)CC[C@]5(O)[C@@H]4CC[C@]3(O)C2)[C@H](O)[C@H](O)[C@H]1O (stereo partly specified)	none (no result: GSIS activator)
CC=Cc1ccc2n(c1=O)C[C@@H]1[C@@H](CO)[C@H](C(=O)O)[C@H]2N1S(=O)(=O)c1ccccc1F (mixture of isomers)	none (no result: PDI turbidity, FN deposit inh)
CC1=CC2OC3CC4OC(=O)C=CC=CC(C(C)O)OCC(O)C(C)CC(=O)OCC2(CC1O)C4(C)C31CO1 (stereo unspecified)	HIV Env fusion 83
CN1C2CCC1C(C(=O)O)C(OC(=O)c1ccccc1)C2 (stereo unspecified)	GSIS activator 40 (no result: HIV Env fusion, FN deposit inh)
C[C@@H]1O[C@@H](O[C@@H]2C=C3CC[C@@H]4C(CC[C@]5(C)[C@@H](c6ccc(=O)oc6)CC[C@]45O)[C@@]3(C)CC2)[C@H](O)[C@H](O)[C@H]1O (stereo partly specified)	HIV Env fusion 93
CCOC(=O)C1C(OC(=O)c2ccccc2)CC2CCC1N2C (stereo unspecified)	GSIS activator 41 (no result: HIV Env fusion, FN deposit inh)
CCC(=NCCOc1ccc(Cl)cc1)c1c(O)n(C)c(=O)n(C)c1=O	HIV Env fusion 50 (no result: ERp5 block)
Cc1[nH]c2ccc(OC(F)(F)F)cc2c1CCNCc1cccc([N+](=O)[O-])c1	HIV Env fusion 67
CCOc1cccc(CNCCc2c(C)[nH]c3ccc(OC(F)(F)F)cc23)c1O	HIV Env fusion 62
COc1ccc(C#Cc2ccc([C@H]3[C@H]4CN(C(=O)Cc5cccnc5)CCCCN4[C@H]3CO)cc2)cc1	none (no result: HIV Env fusion, PDI turbidity, FN deposit inh)

High-throughput results deposited in PubChem by Broad Institute.
